Compounds with a hit are over-represented: about 1.6% of the library has one in this group of screens.
Rev-erbA mod: modulates human Rev-erb alpha binding to DNA. activity, % at 10 µM. Rev-erbα–FITC-DNA binding, fluorescence polarization, 90 min. hit rate 0.79% among 370,000;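 active = activity above about 14%, limit read from the data; passing the limit was not always enough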;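 note: 0% = DMSO wells with 35 nM protein and 100% = DMSO wells with 750 nM protein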
NR2E3 ag-1: agonists of human NR2E3 nuclear receptor. Q9Y5X4. CHO-S Gal4-NCOR/VP16-NR2E3 two-hybrid, luciferase. inhibition of corepressor binding, % at 3.98 µM. hit rate 0.35% among 360,000. AID 602229;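 active = inhibition above the mean of all tested compounds plus 3 SD, cut at about 70% in these data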;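 note: 0% = DMSO with NR2E3 transfected cells and 100% = cells lacking NR2E3 construct; higher means lower luciferase signal from less NR2E3 corepressor binding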
PKA-R2B activ: activates the human PKA-R2B holoenzyme complex | AID 504700 | activation, % at 11.4 µM | PKA-R2B holoenzyme dissociation, Cy5-IP20 fluorescence polarization; R2B truncated from residue 108, S112A mutant; 0% DMSO only, 100% 113 µM cGMP | P22694+P31323 | hit rate 0.079% among 340,000;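 active = activation above a cutoff set at the mean over all compounds plus 3 SD, cut at about 18% in these data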;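 note: higher means more holoenzyme dissociation and a rise in polarization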
Target sequence (P31323 whole entry, looked up, other chains not shown, the tested form may be a part): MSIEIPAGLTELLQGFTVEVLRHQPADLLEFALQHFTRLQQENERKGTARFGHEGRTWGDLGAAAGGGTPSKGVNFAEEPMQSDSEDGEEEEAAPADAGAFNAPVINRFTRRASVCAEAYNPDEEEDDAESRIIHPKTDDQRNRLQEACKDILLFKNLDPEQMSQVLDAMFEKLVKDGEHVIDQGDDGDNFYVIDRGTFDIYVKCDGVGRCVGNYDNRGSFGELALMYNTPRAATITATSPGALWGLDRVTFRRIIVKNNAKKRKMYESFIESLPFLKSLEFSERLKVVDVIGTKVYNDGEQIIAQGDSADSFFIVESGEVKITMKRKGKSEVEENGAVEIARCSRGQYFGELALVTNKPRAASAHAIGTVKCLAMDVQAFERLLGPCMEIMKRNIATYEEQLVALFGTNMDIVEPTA
PKA-R1A activ: PKA-R1A complex activation; P00514+P68181; PKA-R1A dissociation, Cy5-IP20 fluorescence polarization; scaled: DMSO 0%, 113 µM cGMP 100%; activation, % at 11.4 µM; hit rate 0.083% among 340,000; AID 504707;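 active = percent activation above the mean of all tested compounds plus 3 SD, cut at about 19% in these data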;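 note: higher means more PKAc released from R1A so a rise in polarization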
PG9 binder: small molecules binding HIV-1 gp120 antibody PG9 | hit rate 0.43% among 360,000 | TR-FRET gp120-PG9 antibody binding | inhibition, % at 6.7 µM; in the data active = inhibition above about 8.5%
NR2E3 ag-2: NR2E3 (human) agonism; inhibition of corepressor binding, % at 4.78 µM; Q9Y5X4; GST-NR2E3/biotin-RetCOR TR-FRET, 1536-well; AID 2300; hit rate 0.12% among 320,000;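 active = percent inhibition above the cutoff of mean plus 3 SD of all tested compounds, set per screening campaign, cut at about 20% in these data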;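 note: 0% = DMSO wells and 100% = biotin wells as full block of FRET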
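Material: NR2E3–RetCOR corepressor complex | Quantity: 1.35 nM GST-tagged NR2E3 final | Schedule: 5 h at 4 °C | Replication: Singlicate compound wells | Reagent: RetCOR corepressor, biotinylated, 7 nM | Controls: Biotin wells as high control, 0.6% DMSO wells as low control | Signal: TR-FRET, Eu(K)-anti-GST donor, streptavidin-D2 acceptor, ex 340, em 617/671 nm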
NR1D1 mod conf: confirmation of modulators of human Rev-erb alpha DNA binding. shares compounds with Rev-erbA mod. Rev-erb alpha FITC-DNA binding, fluorescence polarization, 90 min. activation, % at 25 µM. hit rate 61% among 3,000;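 active = activation at or above a set limit, or at least 3 SD above the negative control mean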;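 note: 0% = 35 nM protein with DMSO and 100% = 750 nM protein high control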
RORg DNA counter: affects RORgamma DNA binding in a Rev-erb alpha counter-screen; shares compounds with Rev-erbA mod; purified RORgamma protein-FITC-DNA binding, fluorescence polarization; IC50, µM; hit rate 8% among 910;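 active = Compounds whose fitted half-maximal concentration for disrupting protein-DNA binding is below 10 micromolar; the record names Rev-erb in its text, so the target is in doubt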
Numbers without * were called inactive; i = inactive; x = no result shown.

SMILES	Rev-erbA mod	NR2E3 ag-1	PKA-R2B activ	PKA-R1A activ	PG9 binder	NR2E3 ag-2	NR1D1 mod conf	others
CCC(CC)C1=NN2C(=N)/C(=C\c3cc(C)n(-c4cccc(C)c4)c3C)C(=O)N=C2S1	32.0*	-4.5	-5.2	-15.9	-2.7	-1.0	-7.1
CCCCCCn1cnc2c(c1=O)c1nc3ccccc3nc1n2Cc1cccs1	30.8*	-16.6	3.1	2.1	2.6	-0.6	9.5
COC(=O)c1c(-c2cccnc2)csc1NC(=O)c1ccc2c(c1)OCO2	20.4*	-127.1	5.8	-5.0	-21.9	-0.2	-8.3
O=C(Nc1cccc([N+](=O)[O-])c1)NC1CCS(=O)(=O)C1 (configuration not stated)	-1.2	-13.8	8.1	0.5	0.7	3.0	x
COC(=O)[C@H](CC(C)C)N(CCCc1cn(Cc2ccccc2)nn1)S(=O)(=O)c1ccccc1Br	-5.2	x	x	x	x	x	x
Nc1nc(N)nc(-c2cc([N+](=O)[O-])ccc2O)n1	-5.5	33.4	-0.8	-1.2	-0.2	-0.5	x
CCc1ccc(-c2nc(NC(=O)c3ccc(OCC(=O)Nc4ccc(F)cc4)c(OC)c3)sc2C)cc1	112.8*	-17.0	-14.8	1.5	-0.8	-2.3	66.2*	RORg DNA counter=>40
N#CC(C#N)=C1C=C2C=C(N3CCOCC3)CCC2CC1 (configuration not stated)	304.8*	-16.4	-2.4	-8.5	-4.4	x	111.1*	RORg DNA counter=>40
CCCn1c(SCN2C(=O)c3ccccc3C2=O)nc2cc(Cl)ccc2c1=O	39.3*	2.6	3.3	-13.4	-2.3	-5.5	-39.8
Cc1cc(C)c2nc(SCC(=O)Nc3ccccc3N3CCOCC3)c(C#N)cc2c1	65.0*	19.7	0.6	-3.7	-0.7	2.3	32.2*	RORg DNA counter=>40
Cc1cc(-c2ccccc2)[nH]c(=O)c1S(=O)(=O)c1ccc(Cl)cc1	51.0*	-18.4	-8.1	-7.8	4.2	2.2	20.8*
CCc1nc(SCC(=O)NCCc2ccccc2)c2oc3ccccc3c2n1	62.2*	-23.2	9.8	-5.6	-2.6	3.5	69.4*	RORg DNA counter=>40
O=C(CSc1nnc(-c2ccccc2)n1-c1ccc(Cl)cc1)Nc1cccc2ccccc12	-1.7	x	x	x	x	x	x
N#Cc1nc(-c2ccc(OCc3ccc(Cl)cc3)cc2)oc1N1CCOCC1	37.5*	3.5	-5.5	-4.8	-0.9	0.7	-3.4
CCOC(=O)Cc1csc(NC(=O)COc2ccc(N(C)S(=O)(=O)c3ccc(C)cc3)cc2)n1	8.2	-22.0	-7.3	-0.8	2.1	1.7	x
COCCNC(=S)N/N=C(\C)c1ccccc1OC	2.2	-7.7	-3.3	-0.3	-2.4	2.8	x
CCCOc1cccc(C2C(C(=O)c3ccco3)=C(O)C(=O)N2c2nnc(C)s2)c1 (configuration not stated)	9.4	-27.2	0.5	3.5	-1.2	12.9	x
OCC1OC(n2cnc3c(NCCc4ccccc4)ncnc32)C(O)C1O (configuration not stated)	2.2	6.2	7.9	-2.1	-0.2	4.6	x
COc1ccc(Cl)cc1C(=O)Nc1ccc(NC(C)=O)cc1	1.7	-29.7	-4.3	-3.0	-0.4	-0.4	x
CCCCCCn1cc(CN2CC=CS2(=O)=O)nn1	0.9	x	x	x	x	x	x
COc1cccc(N2CCN(C(=O)CCCCCn3c(=S)[nH]c4cc5c(cc4c3=O)OCO5)CC2)c1	-16.3	-7.1	8.2	6.1	3.0	4.5	x
CCOc1ccc(-n2c([S-])c(C(=O)Nc3ccc(S(=O)(=O)N4CCOCC4)cc3)[n+]3cc(C(N)=O)ccc23)cc1	90.6*	6.3	-7.8	-13.3	-1.3	1.6	42.5*	RORg DNA counter=>40
CCCCCc1ccc(OCCCC[n+]2ccc(C)cc2)c(CCCCC)c1	21.2*	-14.7	0.7	-5.2	-0.5	-3.3	25.2*
CN1C(=O)c2cccc3c(N(C)C)ccc(c23)C1=O	27.1*	-2.8	-11.5	-4.1	-5.3	-0.3	29.3*
CC1=CC(=C(C#N)C#N)C=C(C)N1CCN1CCN(C(=O)Nc2ccc(Cl)c(Cl)c2)CC1	41.0*	24.2	3.1	-1.4	1.3	-1.7	26.0*
SMILES	Rev-erbA mod	NR2E3 ag-1	PKA-R2B activ	PKA-R1A activ	PG9 binder	NR2E3 ag-2	NR1D1 mod conf	others
CCOC(=O)c1c(C)c(C#N)c2c3ccccc3ccn12	57.5*	-1.9	2.8	1.4	-1.5	3.5	17.4*
CN(C)c1ccc(N=Nc2cccc(F)c2)cc1	11.8	-111.8	-4.4	-8.8	0.3	6.3	x
Cc1ccc2nc(NC(=O)c3ccc(OCC4CCCO4)cc3)sc2c1 (configuration not stated)	31.2*	-161.8	12.6	-3.4	-2.4	0.3	14.4
Cc1ccc(O)c(N=Nc2nccs2)c1	20.2*	-15.2	-9.3	-3.0	-14.6	-6.2	7.2
Cn1c(C(=O)NCc2cccs2)cc2c(=O)n(C)c3ccccc3c21	33.2*	-6.6	-9.2	-8.9	-1.2	0.8	18.0*
COC(=O)[C@]12C[C@H](CC(=O)N3CCCCC3)C(=O)N(Cc3ccccc3)C1=C[C@H](C(C)(C)C)O[C@@H]2C	-9.3	x	x	x	-0.5	x	x
OCC1OC(Oc2cccc3ccccc23)C(O)C(O)C1O (configuration not stated)	26.4*	-10.1	-0.5	11.6	-2.1	-2.4	-2.7
Cc1ccc(NS(=O)(=O)c2ccc3c(c2)C(=O)c2ccccc2C3=O)c(C)c1	0.8	-12.4	-7.6	-5.2	-2.2	3.0	x
COc1ccc(C(=O)N2CCN(c3ncnc4c(-c5ccccc5)nsc34)CC2)cc1	0.0	-1.9	-3.8	-3.1	-0.1	x	x
CC(=O)c1sc(NC(=O)c2ccc(Cl)cc2)nc1C	25.8*	-46.7	5.3	2.1	2.0	3.8	17.1
Cc1c[nH]c2cccc(-c3cc4ccccc4o3)c12	-3.0	x	x	x	x	x	x
c1cnc(SCC2CCCCC2)c(-c2nc3ccccc3[nH]2)c1	31.7*	x	x	x	x	x	32.6*	RORg DNA counter=>40
Cn1nc(-c2ccccc2)cc1NC(=O)c1ccccc1	41.2*	-36.9	3.6	2.5	0.6	1.7	2.2
O=c1c2sc3nc(N4CCOCC4)c4c(c3c2ncn1C(c1ccccc1)c1ccccc1)CCCC4	29.6*	0.2	-0.3	-0.9	1.0	x	26.8*
COc1cccc(-c2c(C#N)c(SC)nc3cc(C)nn23)c1	38.9*	-7.2	-6.8	-1.3	0.2	1.2	17.8
COc1ccc(-c2csc(NC(=O)C3=COCCO3)n2)c(OC)c1	1.5	-104.7	-14.6	-19.1	0.3	-1.3	x
